Screening data deposited in PubChem by several laboratories.
Only some compounds are listed: those with a hit (about 4.9% of all), similar ones and a draw of the others.
CHT allo act = allosterically activates the human high affinity choline transporter; CHT-expressing cells, membrane potential dye, choline EC20; active compounds read high; LV-AA mutant CHT in HEK293 cells; B-score at 10 µM; 310,000 tested, 0.49% active;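 active = initial fluorescence not abnormally high and integrated response B-score, plate-corrected, over 3 SD above library mean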
Target sequence (Q9GZV3 whole entry, looked up): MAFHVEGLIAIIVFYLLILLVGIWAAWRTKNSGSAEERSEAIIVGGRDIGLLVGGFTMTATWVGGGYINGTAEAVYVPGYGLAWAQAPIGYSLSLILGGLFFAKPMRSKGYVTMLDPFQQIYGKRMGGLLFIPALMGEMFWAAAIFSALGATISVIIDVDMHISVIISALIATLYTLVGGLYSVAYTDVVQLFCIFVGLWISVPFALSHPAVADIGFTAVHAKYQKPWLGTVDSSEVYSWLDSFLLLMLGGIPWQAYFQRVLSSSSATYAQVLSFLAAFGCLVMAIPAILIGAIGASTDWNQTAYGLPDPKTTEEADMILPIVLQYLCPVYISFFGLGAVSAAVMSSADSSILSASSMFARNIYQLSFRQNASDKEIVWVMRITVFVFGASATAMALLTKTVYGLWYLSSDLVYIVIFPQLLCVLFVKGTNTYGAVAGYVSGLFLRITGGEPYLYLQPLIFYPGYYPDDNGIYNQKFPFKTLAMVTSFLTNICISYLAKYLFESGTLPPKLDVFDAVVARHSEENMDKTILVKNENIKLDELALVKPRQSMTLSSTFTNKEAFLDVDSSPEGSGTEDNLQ
CHT block = human CHT choline transport inhibition; 310,000 tested, 0.86% active; CHT-expressing cells, membrane potential dye, choline response; active compounds read low; Q9GZV3; B-score at 10 µM;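 active = B-score over 3 SD under the library average, and starting fluorescence ratio not unusually high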;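 also: choline stimulus applied at its EC90 after an EC20 pre-addition; B-score computed on integrated fluorescence ratio after choline addition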
HSF1 inhib = HSF1 inhibition; NIH3T3-HGL HSE-luciferase, MG132-induced, luminescence 8 h; active compounds read low; activity change, negative = inhibition, % at 7.5 µM (by protocol); 300,000 tested, 0.77% active;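 active = more than half of replicate wells show activity change below -50%, luminescence cut by over half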;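 also: luciferase reports HSF-1 transcriptional activity via heat shock element; 0% = median of DMSO wells and -100% = zero luminescence signal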
PHOSPHO1 block = PHOSPHO1 (human) inhibition; recombinant PHOSPHO1, absorbance phosphatase assay; inhibition, % at 13.3 µM; 290,000 tested, 1.1% active; in the data active = inhibition above about 60%
HSF-1 act = increases HSF-1 driven luciferase reporter signal | 300,000 tested, 1.7% active | activation, % at 9 µM | AID 504408 | NIH3T3-HGL HSF-1 luciferase reporter, MG132, 8 h; 100% = twice DMSO control signal;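 active = mean replicate activation of at least 50% with a set share of replicates each reaching 50%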;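 also: 0% = median of the neutral control wells and 100% = twice that signal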
Hep lipid drop = modulators of hepatic lipid droplet formation; AML12 mouse hepatocytes, oleate lipid droplets, BODIPY imaging; inhibition, % at 6.5 µM; 240,000 tested, 0.4% active; AID 1656;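 active = lipid droplet intensity inhibited by at least 50%, with more than 500 cells counted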
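Test system: AML12 mouse liver cells; schedule: overnight exposure; technique: high-content imaging of BODIPY-stained droplets and DAPI nuclei; read-out: % inhibition of corrected integrated BODIPY droplet signal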
* hit, by the source's call.

Results for CN(CC(=O)Nc1ccc(F)cc1)C(=O)COC(=O)/C=C/c1ccc(OC(F)F)cc1 ?
CHT allo act: inactive; CHT block: inactive; HSF1 inhib: -3; HSF-1 act: -15

Results for CCC1(c2ccccc2)NC(=O)N(CC(=O)Nc2cc(Cl)ccc2N2CCOCC2)C1=O (configuration not stated) ?
CHT allo act: inactive; CHT block: inactive; HSF1 inhib: 6; HSF-1 act: 5

Results for O=C(NCCc1cccnc1)c1cc(COc2ccc(F)cc2Cl)on1 ?
CHT allo act: inactive; CHT block: inactive; HSF1 inhib: -1; PHOSPHO1 block: 6; HSF-1 act: 13; Hep lipid drop: 8

How did COCCNc1nc2c(c(=O)n(C)c(=O)n2C)n1Cc1cccc(C(F)(F)F)c1 do in these assays?
CHT allo act: inactive; CHT block: inactive; HSF1 inhib: -2; PHOSPHO1 block: -4; HSF-1 act: -6; Hep lipid drop: -31

Results for O=[N+]([O-])c1ccc(N=Nc2ccc(O)cc2O)cc1 ?
CHT allo act: inactive; CHT block: -9.9*; HSF1 inhib: 14; PHOSPHO1 block: 25; HSF-1 act: -12

How did COc1ccc(S(=O)(=O)N2CCC(C(=O)O)(c3ccccc3)CC2)cc1 do in these assays?
CHT allo act: inactive; CHT block: inactive; HSF1 inhib: -4; HSF-1 act: -18; Hep lipid drop: 2

Results for COc1ccc(C2=NN(Cc3ccccc3)C3C(=O)NC(=O)C23)cc1 (configuration not stated) ?
CHT allo act: inactive; CHT block: inactive; HSF1 inhib: 2; PHOSPHO1 block: -5; HSF-1 act: 12; Hep lipid drop: -7

Results for Cc1ccsc1/C=C/c1ccc2cccc(O)c2n1 ?
CHT allo act: inactive; CHT block: inactive; HSF1 inhib: 46; PHOSPHO1 block: 86*; HSF-1 act: 71*; Hep lipid drop: -1

What do the screens show for `Cc1ccnc(NC(=O)CCc2c(C)nc3ncnn3c2C)c1`?
CHT allo act: inactive; CHT block: inactive; HSF1 inhib: -9; PHOSPHO1 block: 64*; HSF-1 act: 3

What do the screens show for `Nc1ccc(C(=O)N/N=C\C=C\c2cccc([N+](=O)[O-])c2)cc1`?
CHT allo act: inactive; CHT block: inactive; HSF1 inhib: -13; PHOSPHO1 block: 25; HSF-1 act: -10; Hep lipid drop: 8

What do the screens show for `Cn1c(=O)c2c(nc(SCCCC#N)n2Cc2c(F)cccc2Cl)n(C)c1=O`?
CHT allo act: inactive; CHT block: inactive; HSF1 inhib: 5; PHOSPHO1 block: 2; HSF-1 act: 11; Hep lipid drop: -34

How did CC(C)N1CCN(Cc2ccncc2)CC1CCO (configuration not stated) do in these assays?
CHT allo act: inactive; CHT block: inactive; HSF1 inhib: -4; PHOSPHO1 block: -12; HSF-1 act: -10; Hep lipid drop: 10

What do the screens show for `O=C(O)c1ccc(/C=N/Nc2nc3ccccc3[nH]2)cc1`?
CHT allo act: inactive; CHT block: inactive; HSF1 inhib: 0; PHOSPHO1 block: 4; HSF-1 act: 31; Hep lipid drop: -5

Results for CS(=O)(=O)c1ccc(C(=O)OCC(=O)NC23CC4CC(CC(C4)C2)C3)cc1[N+](=O)[O-] ?
CHT allo act: inactive; CHT block: inactive; HSF1 inhib: 26; PHOSPHO1 block: 7; HSF-1 act: 51*; Hep lipid drop: 22

What do the screens show for `Cc1ccc(N2C(=S)N=C(Nc3ccccc3C)C23CCOC(C)(C)C3)cc1` (configuration not stated)?
CHT allo act: inactive; CHT block: inactive; HSF1 inhib: 1; PHOSPHO1 block: 70*; HSF-1 act: 11

How did COc1ccc(O[C@@H]2O[C@H](COC(C)=O)[C@@H](OC(C)=O)[C@H](OC(C)=O)[C@H]2NC(C)=O)cc1 do in these assays?
CHT allo act: inactive; CHT block: inactive; HSF1 inhib: -7; PHOSPHO1 block: 26; HSF-1 act: -2; Hep lipid drop: 32

What do the screens show for `CCOc1cc(CNc2ccc3c(c2)OCCO3)cc(Br)c1OCC(N)=O`?
CHT allo act: inactive; CHT block: inactive; HSF1 inhib: -74*; PHOSPHO1 block: 27; HSF-1 act: -76

Results for O=C(O)c1cc([N+](=O)[O-])c(NCCC2=CCCCC2)c([N+](=O)[O-])c1 ?
CHT allo act: inactive; CHT block: inactive; HSF1 inhib: 20; PHOSPHO1 block: 24; HSF-1 act: 59*; Hep lipid drop: -3

How did CCNC(=O)NC(=O)C(C)OC(=O)Cc1coc2cc3c(cc12)CCC3 (configuration not stated) do in these assays?
CHT allo act: inactive; CHT block: inactive; PHOSPHO1 block: 9; Hep lipid drop: 12

How did O=C1N=C(N2CCOCC2)S/C1=C1\C(=O)N(Cc2ccccc2)c2ccc(Br)cc21 do in these assays?
PHOSPHO1 block: -14

Results for Cc1ccc2nc(SCC(=O)Nc3cccc(S(=O)(=O)NC4=NCCCCC4)c3)[nH]c2c1 ?
CHT allo act: inactive; CHT block: inactive; HSF1 inhib: 54; PHOSPHO1 block: 24; HSF-1 act: 112*; Hep lipid drop: -5

What do the screens show for `CCOC(=O)C1=NN(C(=O)c2ccc(OC)cc2)C(O)(c2ccc(Cl)cc2)C1` (configuration not stated)?
CHT allo act: inactive; CHT block: inactive; HSF1 inhib: 53; PHOSPHO1 block: -12; HSF-1 act: 80*; Hep lipid drop: -17

What do the screens show for `CN1CCSc2ccc(C(=O)Nc3ccc(Cl)cc3)cc21`?
CHT allo act: inactive; CHT block: inactive; HSF1 inhib: 80; PHOSPHO1 block: 13; HSF-1 act: 122*; Hep lipid drop: -1

How did Cc1cc(SCC(=O)N/N=C/c2ccc(O)c(O)c2)c(C)cc1Br do in these assays?
CHT allo act: inactive; CHT block: inactive; HSF1 inhib: 41; PHOSPHO1 block: -3; HSF-1 act: 63*; Hep lipid drop: -2

What do the screens show for `CCc1c(-c2ccccc2)nc2sc3c(c2c1N)CCCC3`?
CHT allo act: inactive; CHT block: inactive; HSF1 inhib: 27; PHOSPHO1 block: 16; HSF-1 act: 40; Hep lipid drop: -6

How did CCc1cc(C(=O)NCC(C)(C)N2CCOCC2)sc1C do in these assays?
CHT allo act: inactive; CHT block: inactive; HSF1 inhib: -68*; HSF-1 act: -76

How did FC(F)(F)c1cc(-c2ccccc2)nc(N2CCOCC2)n1 do in these assays?
CHT allo act: inactive; CHT block: inactive; HSF1 inhib: -20; PHOSPHO1 block: 74*; HSF-1 act: -35

Results for O=S(=O)(CCSc1nc2ccccc2s1)c1nc2ccccc2s1 ?
CHT allo act: inactive; CHT block: inactive; HSF1 inhib: 62; PHOSPHO1 block: 76*; HSF-1 act: 95*; Hep lipid drop: -22
